Molecules are shown by their SMILES. pIC50, pKi: −log10 of the molar value.

This is an account of results in ChEMBL document CHEMBL4673268, “The optimization of a novel selective antagonist for human M muscarinic acetylcholine receptor” (Bioorg Med Chem Lett, 2020).

Assay [1] deals with T1, Muscarinic acetylcholine receptor M4 (Homo sapiens, UniProt P08173).
T1 sequence (P08173 whole entry): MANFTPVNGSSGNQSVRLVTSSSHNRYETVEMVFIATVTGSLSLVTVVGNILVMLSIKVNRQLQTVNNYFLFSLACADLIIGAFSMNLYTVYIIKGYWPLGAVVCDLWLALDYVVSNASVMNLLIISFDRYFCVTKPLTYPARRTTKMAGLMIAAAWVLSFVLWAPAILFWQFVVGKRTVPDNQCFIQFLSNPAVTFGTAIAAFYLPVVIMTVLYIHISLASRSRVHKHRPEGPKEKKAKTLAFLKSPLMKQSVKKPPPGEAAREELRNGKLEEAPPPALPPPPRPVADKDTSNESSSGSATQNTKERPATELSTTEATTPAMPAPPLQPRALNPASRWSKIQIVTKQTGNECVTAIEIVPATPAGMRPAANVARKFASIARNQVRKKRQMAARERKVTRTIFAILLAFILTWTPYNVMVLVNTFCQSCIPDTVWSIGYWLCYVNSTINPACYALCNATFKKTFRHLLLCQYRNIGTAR
The experiment in a line: Displacement of [3H]-NMS from muscarinic M4 receptor (unknown origin) expressed in CHO-K1 cell membranes assessed as inhibition constant by radioligand competition analysis. Further details: species or system Cell membrane. The procedure, abridged: (§1)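 Inhibition constants came from radioligand competition binding. Acetylcholine and atropine were included as positive controls for competitive binding. Values are given as mean ± SEM.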

Assay [2] has as its target Muscarinic acetylcholine receptor M3 (Homo sapiens, UniProt P20309). Nature of the assay: Displacement of [3H]-NMS from muscarinic M3 receptor (unknown origin) expressed in CHO-K1 cell membranes assessed as inhibition constant by radioligand competition analysis. Set-up: species or system Cell membrane. The procedure, abridged: as §1
For assay [3], the target named is T2, Muscarinic acetylcholine receptor M2 (Homo sapiens, UniProt P08172).
T2 sequence (P08172 whole entry): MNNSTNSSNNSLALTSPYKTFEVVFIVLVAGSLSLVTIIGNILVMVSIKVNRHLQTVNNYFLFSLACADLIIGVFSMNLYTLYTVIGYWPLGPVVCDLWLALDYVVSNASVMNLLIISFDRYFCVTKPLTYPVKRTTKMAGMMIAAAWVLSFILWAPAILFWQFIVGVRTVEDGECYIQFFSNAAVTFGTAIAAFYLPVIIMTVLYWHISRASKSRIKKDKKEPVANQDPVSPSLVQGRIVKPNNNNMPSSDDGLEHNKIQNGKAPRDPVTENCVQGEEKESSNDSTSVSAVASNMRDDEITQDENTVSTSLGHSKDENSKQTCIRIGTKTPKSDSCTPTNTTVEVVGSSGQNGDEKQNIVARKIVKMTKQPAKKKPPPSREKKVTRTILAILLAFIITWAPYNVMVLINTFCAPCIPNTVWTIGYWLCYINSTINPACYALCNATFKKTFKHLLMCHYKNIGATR
The experiment in a line: Displacement of [3H]-NMS from muscarinic M2 receptor (unknown origin) expressed in CHO-K1 cell membranes assessed as inhibition constant by radioligand competition analysis. Set-up: species or system Cell membrane.

In assay [4] the target is T3, Muscarinic acetylcholine receptor M1 (Homo sapiens, UniProt P11229).
T3 sequence (P11229 whole entry): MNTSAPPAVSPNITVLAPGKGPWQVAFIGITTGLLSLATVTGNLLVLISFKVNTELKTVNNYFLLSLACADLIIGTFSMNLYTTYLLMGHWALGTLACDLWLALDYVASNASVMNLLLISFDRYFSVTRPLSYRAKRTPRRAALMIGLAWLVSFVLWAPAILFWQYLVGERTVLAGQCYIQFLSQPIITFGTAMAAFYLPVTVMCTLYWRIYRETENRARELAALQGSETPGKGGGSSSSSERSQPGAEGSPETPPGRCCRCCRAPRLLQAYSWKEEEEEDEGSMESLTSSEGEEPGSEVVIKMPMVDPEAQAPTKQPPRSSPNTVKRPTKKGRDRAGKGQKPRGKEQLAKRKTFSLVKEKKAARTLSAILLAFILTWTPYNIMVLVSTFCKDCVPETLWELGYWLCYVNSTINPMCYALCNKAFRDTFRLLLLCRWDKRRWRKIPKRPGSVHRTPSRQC
The experiment in a line: Displacement of [3H]-NMS from muscarinic M1 receptor (unknown origin) expressed in CHO-K1 cell membranes assessed as inhibition constant by radioligand competition analysis. Further details: species or system Cell membrane. The procedure, abridged: as §1

In assay [5] the target is T2, Muscarinic acetylcholine receptor M2. The experiment in a line: Antagonist activity at human muscarinic M2 receptor expressed in CHO cells co-expressing Galpha15 assessed as inhibition of acetylcholine-induced calcium mobilization relative to acetylcholine. It counts as functional, cell-based.

Chain of Muscarinic acetylcholine receptor M3 (P20309 whole entry): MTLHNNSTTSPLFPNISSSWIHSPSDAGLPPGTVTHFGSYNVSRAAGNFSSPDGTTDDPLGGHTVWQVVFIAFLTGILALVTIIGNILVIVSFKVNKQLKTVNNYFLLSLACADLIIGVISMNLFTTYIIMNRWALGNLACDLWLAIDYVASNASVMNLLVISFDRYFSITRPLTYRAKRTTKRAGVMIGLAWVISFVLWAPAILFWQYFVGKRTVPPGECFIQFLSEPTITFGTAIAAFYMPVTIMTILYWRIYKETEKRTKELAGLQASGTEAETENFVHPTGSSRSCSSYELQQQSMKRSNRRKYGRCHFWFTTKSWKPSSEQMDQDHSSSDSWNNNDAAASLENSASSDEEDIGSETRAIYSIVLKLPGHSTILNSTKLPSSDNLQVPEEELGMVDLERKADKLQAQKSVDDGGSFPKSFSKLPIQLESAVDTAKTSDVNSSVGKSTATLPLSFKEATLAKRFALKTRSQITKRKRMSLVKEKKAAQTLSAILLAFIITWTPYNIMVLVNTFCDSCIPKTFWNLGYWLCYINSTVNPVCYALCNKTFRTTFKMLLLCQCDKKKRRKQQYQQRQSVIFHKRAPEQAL

In the case of `O=C(CN1CCCc2cnccc21)N1CCCCC1`, the negative-log Ki (pKi) in assay [1] was 4.23; in assay [2], 4.22; in assay [3] it was 4.39; in assay [4], less than 4.00. Besides, the negative-log IC50 (pIC50) in assay [5] is less than 4.00.

Regarding `CC1CCc2ccccc2N1CC(=O)N1CCCC1` (stereo not drawn), the pKi is 5.20 in assay [1], less than 4.00 in assay [2], 5.61 in assay [3] and 4.35 in assay [4]. In assay [5], the negative-log IC50 (pIC50) was 5.31.

With `O=C(CCN1CCCc2ccccc21)N1CCC(O)C1` (stereo not drawn), the negative-log Ki (pKi) was 4.30 in assay [1], less than 4.00 in assay [2], 4.78 in assay [3] and 4.29 in assay [4]. The pIC50 in assay [5] is 4.15.

Consider `O=C(CCN1CCCc2ccccc21)Nc1nccs1`, for which the figures for the pKi in assay [1], in assay [2] and in assay [4] were 4.23, less than 4.00 and 5.95, respectively.

As to `O=C(CN1CCCc2ccccc21)N1CCCC1`, the pKi was 5.86 in assay [1], 5.13 in assay [2], 6.41 in assay [3] and 5.54 in assay [4]. Also, the pIC50 in assay [5] is 6.21.

For the compound `O=C(CCN1CCCc2ccccc21)NC1CCCCC1`, the values for the negative-log Ki (pKi) in assay [1], in assay [2] and in assay [4] were 6.80, 5.76 and 6.64, respectively.

Take `Cn1ccc2c(NC(=O)CCN3CCCc4ccccc43)cccc21`: the pKi in assay [1] was 4.92; in assay [2] it was less than 4.00; in assay [3] it was 5.64; in assay [4] it was 5.30. The pIC50 in assay [5] is 6.37.

Regarding `CC1CCCC(C)N1C(=O)CCN1CCCc2ccccc21` (stereo not drawn), the figures for the pKi in assay [1], in assay [2] and in assay [4] were 4.75, 4.26 and 4.56, respectively.

Regarding `O=C(CCN1CCCc2ccccc21)Nc1ccc(Cl)cc1`, the pKi is 4.97 in assay [1], 4.97 in assay [2], 5.48 in assay [3] and 5.25 in assay [4]. In addition, the negative-log IC50 (pIC50) in assay [5] is 5.85.

Take `COC1CN(C(=O)CCN2CCCc3ccccc32)C1`: the pKi in assay [1] is 4.80; in assay [2], 4.49; in assay [3], 5.45; in assay [4] it was 4.76. Further, the negative logarithm of the IC50 (pIC50) in assay [5] is 4.69.

`CC1CCN(C(=O)CCN2CCCc3ccccc32)CC1`: the pKi in assay [1] is 6.54; in assay [2], 6.01; in assay [4] it was 6.52.

In the case of `CC1CCCN(C(=O)CCN2CCCc3ccccc32)C1` (stereo not drawn), the pKi in assay [1] was 6.11; in assay [2], 5.54; in assay [3], 6.39; in assay [4], 6.22. For the same compound, the pIC50 in assay [5] is 5.82.

As for `O=C(CCN1CCCc2ccccc21)NC1CCCC1`, the pKi is 6.59 in assay [1], 5.59 in assay [2] and 6.61 in assay [4].

Regarding `O=C(O)C1CCCN1C(=O)CCN1CCCc2ccccc21` (stereo not drawn), the pKi in assay [1] is 6.05; in assay [2] it was 5.34; in assay [3], 6.24; in assay [4], 5.98. In addition, the negative-log IC50 (pIC50) in assay [5] was 6.11.

For `CCn1c2ccccc2c2ccc(NCC(=O)N3CCCCC3)cc21`, the negative-log Ki (pKi) in assay [1] is 4.04; in assay [2] it was 4.35; in assay [4], 4.36.

In the case of `O=C(CCN1CCCc2ccccc21)N1CCC[C@H]1CO`, the negative-log Ki (pKi) in assay [1] was 4.89; in assay [2], 4.36; in assay [3], 5.29; in assay [4], 4.85. In addition, the pIC50 in assay [5] was 4.76.

Consider `O=C(CCN1CCCc2ccccc21)N1CCC(O)CC1`, for which the pKi in assay [1] is 4.77; in assay [2], 4.48; in assay [3], 4.88; in assay [4], 4.63. For the same compound, the pIC50 in assay [5] was 4.82.

`Cc1ccc2c(c1)CCCN2CC(=O)N1CCCCC1`: the pKi in assay [1] is 4.67; in assay [2] it was 4.18; in assay [3], 4.73; in assay [4], 4.75. The negative-log IC50 (pIC50) in assay [5] was 4.61.

As for `O=C(CCN1CCCc2ccccc21)Nc1cccc2ccccc12`, the negative logarithm of the Ki (pKi) is 5.39 in assay [1], 4.58 in assay [2], 6.04 in assay [3] and 5.03 in assay [4]. The pIC50 in assay [5] is 6.47.

Take `O=C(CCN1CCCc2ccccc21)N1CCC1`: the negative logarithm of the Ki (pKi) was 5.24 in assay [1], 4.94 in assay [2], 5.77 in assay [3] and 5.35 in assay [4]. For the same compound, the pIC50 in assay [5] was 4.92.

Consider `O=C(CCN1CCCc2ccccc21)N1CCCCC1CO` (stereo not drawn), for which the pKi was 5.14 in assay [1], 4.50 in assay [2], 5.44 in assay [3] and 4.94 in assay [4]. Besides, the pIC50 in assay [5] was 4.97.

As for `O=C(CCN1CCCc2ccccc21)Nc1ccc(O)cc1F`, the pKi was less than 4.00 in assay [1], less than 4.00 in assay [2], 4.19 in assay [3] and less than 4.00 in assay [4]. Besides, the pIC50 in assay [5] was less than 4.00.

Turning to `O=C(CN1CCCc2cnccc21)N1CCCC1`, the negative logarithm of the Ki (pKi) is less than 4.00 in assay [1], 4.07 in assay [2], 4.36 in assay [3] and 4.03 in assay [4]. The negative logarithm of the IC50 (pIC50) in assay [5] is less than 4.00.

Regarding `O=C(CN1CCc2ccc(Br)cc21)N1CCCCC1`, the pKi in assay [1], in assay [2], in assay [3] and in assay [4] was less than 4.00 in each case. Also, the pIC50 in assay [5] is less than 4.00.

With `C[C@@H]1CCC[C@H](C)N1C(=O)CCN1CCCc2ccccc21`, the pKi is 5.95 in assay [1], 5.45 in assay [2] and 5.94 in assay [4].

As to `CC(C)(C)OC(=O)N1CCN(CC(=O)n2c3ccccc3c3ccccc32)CC1`, the pKi in assay [1] was 4.59; in assay [2], 4.66; in assay [3] it was 4.64; in assay [4] it was 4.89. Moreover, in assay [5], the pIC50 was 4.73.

Take `O=C(CCN1CCCc2ccccc21)N1CCCC(O)C1` (stereo not drawn): the pKi was 4.73 in assay [1], 4.27 in assay [2], 5.21 in assay [3] and 4.48 in assay [4]. For the same compound, in assay [5], the negative-log IC50 (pIC50) was 4.53.

As for `Cn1ccc(NC(=O)CCN2CCCc3ccccc32)n1`, the negative-log Ki (pKi) in assay [1] is 5.06; in assay [2] it was 4.59; in assay [3], 5.48; in assay [4] it was 5.12. Moreover, the negative-log IC50 (pIC50) in assay [5] was 6.01.

Take `O=C(CCN1CCCc2ccccc21)N1CCCC(CO)C1` (stereo not drawn): the negative logarithm of the Ki (pKi) in assay [1] is 5.76; in assay [2] it was 5.28; in assay [3] it was 6.21; in assay [4] it was 5.84. The negative-log IC50 (pIC50) in assay [5] is 6.12.

As for `O=C(CCN1CCCc2ccccc21)N1CCCC1`, the negative logarithm of the Ki (pKi) was 5.80 in assay [1], 5.54 in assay [2], 6.54 in assay [3] and 5.98 in assay [4]. Also, in assay [5], the pIC50 was 5.74.

Consider `O=C(CN1CCCc2ccccc21)N1CCCCC1`, for which the negative logarithm of the Ki (pKi) in assay [1] was 5.91; in assay [2], 4.96; in assay [3], 6.38; in assay [4], 5.54. Also, the pIC50 in assay [5] was 6.36.

For `O=C(CCN1CCCc2ccccc21)Nc1ccccc1`, the figures for the negative logarithm of the Ki (pKi) in assay [1], in assay [2] and in assay [4] were 6.67, 6.11 and 6.58, respectively.

With `O=C(CCN1CCCc2ccccc21)Nc1cccnn1`, the figures for the negative logarithm of the Ki (pKi) in assay [1], in assay [2] and in assay [4] were 4.85, 4.53 and 4.85, respectively.

With `O=C(CCN1CCCc2ccccc21)NCc1cccc(F)c1`, the values for the negative logarithm of the Ki (pKi) in assay [1], in assay [2] and in assay [4] were 5.19, 4.89 and 5.69, respectively.

For the compound `O=C(CN1CCCc2ccc(O)cc21)N1CCCCC1`, the negative-log Ki (pKi) in assay [1] was 4.06; in assay [2], less than 4.00; in assay [4], less than 4.00.
